Rows were chosen to be rich in hits. Some 2.4% of all compounds tested hit in one or more screens of this group.
NPY2 pot ag: NPY-Y2 potentiators or agonists, primary screen, cell-based; 220,000 tested, 0.45% active; cells expressing NPY-Y2, potentiator/agonist read-out; AID 1359, 2008; activation, % at 3.6 µM; in the data active = activation above about 27%;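 also: cells stimulated with NPY near EC25 plus isoproterenol at EC100; 0% = vehicle plus submaximal agonist and 100% = vehicle plus saturating agonist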
Target sequence (P49146 whole entry, looked up): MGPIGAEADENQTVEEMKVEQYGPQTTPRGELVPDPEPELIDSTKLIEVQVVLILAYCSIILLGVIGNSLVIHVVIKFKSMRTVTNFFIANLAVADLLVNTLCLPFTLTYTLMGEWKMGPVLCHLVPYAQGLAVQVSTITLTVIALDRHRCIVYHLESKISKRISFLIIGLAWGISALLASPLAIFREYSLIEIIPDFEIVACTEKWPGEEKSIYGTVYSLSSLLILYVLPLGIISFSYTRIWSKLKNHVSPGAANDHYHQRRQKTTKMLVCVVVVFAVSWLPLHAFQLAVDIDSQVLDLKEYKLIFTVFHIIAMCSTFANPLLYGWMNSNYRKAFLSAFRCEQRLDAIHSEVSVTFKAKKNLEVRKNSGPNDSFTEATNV
NPY-Y1 antag: NPY-Y1 receptor antagonists, primary screen, cell-based; Neuropeptide Y receptor type 1 (Homo sapiens), P25929; HEK293-CNG Y1 cells, membrane potential fluorescence; NPY at EC95, then isoproterenol; inhibition, % at 3.6 µM; 200,000 tested, 1% active;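 active = inhibition above the campaign mean inhibition of all tested compounds plus 3 SD, cut at about 20% in these data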;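 also: 0% = DMSO wells given NPY plus isoproterenol and 100% = isoproterenol alone without NPY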
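Material: HEK293 Y1/CNG channel cell line | Also added: NPY (25 nM), isoproterenol (1 µM), Ro 20-1724 (25 µM) | Compound: One concentration, 3.6 µM, in 0.4% DMSO | Schedule: 3 h dye uptake, 1 h room-temperature compound, 45 min post-isoproterenol | Signal: Membrane-potential fluorescent dye readout | Read-out: % inhibition of NPY effect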
S1P4 agonist: S1P4 receptor agonists, primary screen, cell-based | 220,000 tested, 0.35% active | S1P4-expressing cell line, agonist reporter assay | Sphingosine 1-phosphate receptor 4 (Homo sapiens), O95977 | activation, % at 4.98 µM; in the data active = activation above about 11%;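 also: 0% = DMSO vehicle and 100% = reference agonist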
S1P4 antag: S1P4 receptor antagonists, primary screen, cell-based | S1P4-expressing cells, antagonist mode, reporter read-out | inhibition, % at 4.98 µM | Sphingosine 1-phosphate receptor 4 (Homo sapiens), O95977 | 220,000 tested, 0.26% active; in the data active = inhibition above about 29%;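 also: 0% = wells stimulated with agonist and 100% = vehicle wells without agonist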
NPY-Y1 PAM-ag: NPY-Y1 receptor potentiators or agonists, primary screen, cell-based; Neuropeptide Y receptor type 1 (Homo sapiens), P25929; NPY-Y1 expressing cells, potentiator/agonist activation; activation, % at 3.6 µM; 220,000 tested, 0.37% active; in the data active = activation above about 33%, passing the limit was not always enough;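 also: cells stimulated with NPY at EC10 then isoproterenol at EC100; 0% = low agonist plus stimulus and 100% = saturating agonist plus stimulus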
NPY Y2 blocker: NPY-Y2 receptor antagonists, primary screen, cell-based. AID 793, 2007. NPY-Y2 expressing cells, antagonist mode. 140,000 tested, 0.99% active. inhibition, % at 2.7 µM; in the data active = inhibition above about 17%;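 also: 0% = vehicle with agonist challenge and 100% = reference antagonist with challenge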
NPY-Y1 antag ct: NPY-Y1 receptor antagonists, selectivity check, counter-screen for NPY-Y2 antagonist project, cell-based | shares compounds with NPY Y2 blocker | inhibition, % at 3.6 µM | cell-based NPY-Y1 antagonism counterscreen | 710 tested, 19% active | AID 1256, 2008; in the data active = inhibition above about 20%;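 also: cells challenged with NPY then isoproterenol with cAMP sensed through a CNG channel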
NPY-Y2 ant conf: NPY-Y2 receptor antagonists, retest of hits, confirmation, HEK293-CNG cells, membrane potential fluorescence, triplicate; inhibition, % at 2.8 µM; HEK293 NPY-Y2 CNG channel; shares compounds with NPY Y2 blocker; 710 tested, 32% active;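 active = mean inhibition of triplicate wells above the hit cutoff set in the primary screen, cut at about 17% in these data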;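 also: 0% = DMSO with NPY challenge and 100% = BIIE0246 high control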
An asterisk follows results filed as active; nt = not tested or not shown; ! = a repeat was not active.

SMILES	NPY2 pot ag	NPY-Y1 antag	S1P4 agonist	S1P4 antag	NPY-Y1 PAM-ag	NPY Y2 blocker	NPY-Y1 antag ct	NPY-Y2 ant conf
CCCCNC(=O)c1onc(CSc2ccc(F)c(F)c2)c1C(=O)O	-19.1	13.6	2.8	-1.5	-8.6	22.9*	13.7	11.7
CCC1(C)OC(=O)N(CCCn2ccnc2C)C1(C)O (centres undefined)	7.0	-2.4	0.9	-20.0	0.9	2.0	nt	nt
O=C(O)c1ccc(N/N=C2/CCCc3ccccc32)cc1	2.5	nt	-0.9	11.2	-19.1	nt	nt	nt
CC(=O)OCC(=O)Nc1ccccc1C	-15.4	5.6	-2.5	-10.1	-17.5	nt	nt	nt
O=C(O)c1cc(NC(=O)c2ccc(Cl)c([N+](=O)[O-])c2)cc(C(=O)O)c1	2.2	-6.9	0.6	-19.0	12.7	nt	nt	nt
Cc1nn(C(C)(C)C)c(OC(=O)c2cccs2)c1Sc1ccccc1	7.0	13.4	4.1	-1.5	-18.1	26.5*	11.0	6.2
N=c1c2c(-c3ccccc3)c(-c3ccccc3)n(Cc3ccco3)c2ncn1Cc1ccccc1	54.2*	2.7	0.8	12.6	56.4*	20.5*	2.5	-3.7
Oc1cccnc1CCc1ccccc1	-6.2	-1.4	0.0	-21.0	8.9	nt	nt	nt
O=C1COc2ccc(C(=O)COC(=O)CNC(=O)c3ccco3)cc2N1	-0.3	0.8	2.3	-10.8	15.9	nt	nt	nt
O=C(COc1ccc2c(C(F)(F)F)cc(=O)oc2c1)NCc1cccs1	13.4	4.3	1.9	-6.3	1.4	11.1	nt	nt
CN=C1SC(C(=O)Nc2ccccc2Cl)CC(=O)N1c1ccc(OC(F)(F)Cl)cc1 (centres undefined)	3.3	0.0	3.1	-15.3	22.9	nt	nt	nt
Cc1ccc(SCCNC(=O)/C=C/c2ccc(Cl)cc2)cc1	-1.4	8.8	-0.7	-11.1	-22.9	18.9*	29.1*	39.2*
CC(=O)c1cc(-c2ccccc2)n(CC(=O)Nc2cccc(C)c2)c1C	0.1	10.1	0.4	-2.6	-5.4	2.3	nt	nt
CCOc1ccc2nc(NC(=O)CS(=O)(=O)c3ccc(C)cc3)sc2c1	-17.6	8.5	0.0	9.4	-17.4	24.6*	15.6	18.0*
CCn1cc(CN(C)S(=O)(=O)c2ccc3ccccc3c2)c(C)n1	14.3	-1.4	0.9	-21.4	0.6	24.6*	11.9	1.4
Cc1ccc(C(C(=O)NCc2ccco2)N(CCc2ccccc2)C(=O)Cn2nnc3ccccc32)o1 (centres undefined)	-0.3	18.7	0.9	-14.8	1.6	31.7*	20.2*	11.1
Cc1ccc(-c2nnc(/C=C/c3ccccc3)o2)cc1	-9.4	6.2	0.9	-10.6	-9.7	20.0*	6.9	10.1
O=C(Cc1ccc2c(c1)CCCC2)Nc1ccc2ccccc2c1	-14.2	18.2	2.7	-13.0	-11.0	17.7*	10.8	12.6
CCN(CC)CC(=O)N1c2ccccc2Oc2c(c(=O)n(C)c(=O)n2C)C1c1cccc([N+](=O)[O-])c1 (centres undefined)	-12.2	nt	-0.3	2.1	7.6	nt	nt	nt
Cc1scc(C(=O)N2CCN(c3ccc(Cl)cc3)CC2)c1C	-3.9	2.6	2.2	-11.1	6.1	nt	nt	nt
FC(F)(F)c1nc(-c2cccs2)ncc1-c1nnnn1-c1ccc(Cl)cc1	6.3	14.0	-0.4	0.2	-31.7	24.6*	25.7*	16.6
COC(=O)c1cc(NC(=S)N2CCN(C(=O)C3CCCO3)CC2)cc(C(=O)OC)c1 (centres undefined)	-6.0	-2.2	2.1	-30.6	10.6	nt	nt	nt

Compound activity as filed in PubChem.
